In brackets after ≈: the same amount, converted by molar mass.

We go through 12 compounds from ChEMBL document CHEMBL1255354, “Methicillin-resistant Staphylococcus saprophyticus isolates carrying staphylococcal cassette chromosome mec have emerged in urogenital tract infections” (2008).

For assay [1], the system named is Staphylococcus saprophyticus. Briefly: Antibacterial activity against methicillin-resistant mecA-positive Staphylococcus saprophyticus isolate TSU67 isolated from genitourinary tracts of acute cystitis patient after 24 hrs at 35 degC by agar dilution method. It counts as functional. The settings on record: isolate TSU67, Urine. In a few lines: (§1)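 MICs by agar dilution per CLSI M7-A6 on Mueller-Hinton agar, plates incubated 35°C for 24 h. Isolates identified as S. saprophyticus by Gram stain, catalase, coagulase, DNase, egg yolk mannitol salt agar growth, novobiocin susceptibility and ID 32 API Staph; mecA detected by dot-blot hybridization.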
Background: In agar dilution the substance is mixed into plates at graded concentrations.

Assay [2] relates to Staphylococcus saprophyticus. Briefly: Antibacterial activity against methicillin-resistant mecA-positive Staphylococcus saprophyticus isolate TSU69 isolated from genitourinary tracts of acute cystitis patient after 24 hrs at 35 degC by agar dilution method. Type of assay: functional. As to conditions: isolate TSU69, Urine. In a few lines: as §1
Assay [3] relates to Staphylococcus saprophyticus. Briefly: Antibacterial activity against methicillin-resistant mecA-positive Staphylococcus saprophyticus isolates isolated from genitourinary tracts of acute cystitis patient after 24 hrs at 35 degC by agar dilution method. Type of assay: functional. The settings on record: Urine. The essentials:
as §1

Assay [4] relates to Staphylococcus saprophyticus. The experiment in a line: Antibacterial activity against methicillin-resistant mecA-positive Staphylococcus saprophyticus isolate TSU28 isolated from genitourinary tracts of acute cystitis patient after 24 hrs at 35 degC by agar dilution method. It counts as functional. The settings on record: isolate TSU28, Urine. In a few lines: as §1
Assay [5] relates to Staphylococcus saprophyticus. Briefly: Antibacterial activity against methicillin-resistant mecA-positive Staphylococcus saprophyticus isolate TSU47 isolated from genitourinary tracts of acute cystitis patient after 24 hrs at 35 degC by agar dilution method. Type of assay: functional. As to conditions: isolate TSU47, Urine. In a few lines:
as §1

For assay [6], the system named is Staphylococcus saprophyticus. Briefly: Antibacterial activity against methicillin-resistant mecA-positive Staphylococcus saprophyticus isolate TSU57 isolated from genitourinary tracts of acute cystitis patient after 24 hrs at 35 degC by agar dilution method. It counts as functional. The settings on record: isolate TSU57, Urine. The essentials:
as §1

Assay [7] has as its system Staphylococcus saprophyticus. Briefly: Antibacterial activity against methicillin-resistant mecA-positive Staphylococcus saprophyticus isolate TSU90 isolated from genitourinary tracts of acute cystitis patient after 24 hrs at 35 degC by agar dilution method. Type of assay: functional. As to conditions: isolate TSU90, Urine. The essentials:
as §1

In assay [8] the test system is Staphylococcus saprophyticus. Briefly: Antibacterial activity against methicillin-resistant mecA-positive Staphylococcus saprophyticus isolate TSU18 isolated from genitourinary tracts of acute cystitis patient after 24 hrs at 35 degC by agar dilution method. Type of assay: functional. The settings on record: isolate TSU18, Urine. The essentials:
as §1

For assay [9], the system named is Staphylococcus saprophyticus. The experiment in a line: Antibacterial activity against methicillin-resistant mecA-positive Staphylococcus saprophyticus isolate TSU33 after 24 hrs at 35 degC by agar dilution method. The settings on record: isolate TSU33, 24 h.

With `CC1COc2c(N3CCN(C)CC3)c(F)cc3c(=O)c(C(=O)O)cn1c23` (stereo unspecified) [OFLOXACIN], the MIC in [1] and in assay [2] was 1 µg/mL (≈ 2.77 µM) in each case. Also, the MIC90 (commonly an inhibitory concentration at the 90% level, which refers to growth in some studies and to a panel of isolates in others) in assay [3] is 1 µg/mL (≈ 2.77 µM).
For the compound `CO[C@@]1(NC(=O)Cc2cccs2)C(=O)N2C(C(=O)O)=C(COC(N)=O)CS[C@@H]21` [CEFOXITIN], the MIC (commonly the lowest concentration found to suppress growth) came out at 16 µg/mL (≈ 37.4 µM) in [4]; 8 µg/mL (≈ 18.7 µM) in assay [5]; 16 µg/mL (≈ 37.4 µM) in assay [6]; 32 µg/mL (≈ 74.9 µM) in assay [1]; 32 µg/mL (≈ 74.9 µM) in assay [2]; 16 µg/mL (≈ 37.4 µM) in [7]. Besides, the MIC was found to be 16 µg/mL (≈ 37.4 µM) in [8] and 8 µg/mL (≈ 18.7 µM) in assay [9]. In addition, the MIC50 (as a rule, an inhibitory concentration at the 50% level, which refers to growth in some studies and to a panel of isolates in others) in assay [3] came out at 2 µg/mL (≈ 4.68 µM). Also, in assay [3], the MIC90 turned out to be 2 µg/mL (≈ 4.68 µM).
Take `CN[C@H](CC(C)C)C(=O)N[C@H]1C(=O)N[C@@H](CC(N)=O)C(=O)N[C@H]2C(=O)N[C@H]3C(=O)N[C@H](C(=O)N[C@H](C(=O)O)c4cc(O)cc(O)c4-c4cc3ccc4O)[C@H](O)c3ccc(c(Cl)c3)Oc3cc2cc(c3O[C@@H]2O[C@H](CO)[C@@H](O)[C@H](O)[C@H]2O[C@H]2C[C@](C)(N)[C@H](O)[C@H](C)O2)Oc2ccc(cc2Cl)[C@H]1O` [VANCOMYCIN]: the minimal inhibitory concentration (MIC) in [4] amounted to 1 µg/mL (≈ 0.69 µM); in [5], 1 µg/mL (≈ 0.69 µM); in assay [6], 0.5 µg/mL (≈ 0.345 µM); in [1], 1 µg/mL (≈ 0.69 µM); in assay [2], 1 µg/mL (≈ 0.69 µM); in assay [7] it was 1 µg/mL (≈ 0.69 µM). Moreover, the MIC in [8] and in assay [9] was 0.5 µg/mL (≈ 0.345 µM) each time. This compound also returned an MIC50 in assay [3] of 0.5 µg/mL (≈ 0.345 µM). In assay [3], this compound showed an MIC90 of 1 µg/mL (≈ 0.69 µM).
Turning to `Cc1onc(-c2ccccc2)c1C(=O)N[C@@H]1C(=O)N2[C@@H]1SC(C)(C)[C@@H]2C(=O)O` [OXACILLIN], the MIC turned out to be 256 µg/mL (≈ 638 µM) in assay [4]; 64 µg/mL (≈ 159 µM) in assay [5]; 128 µg/mL (≈ 319 µM) in assay [6]; 256 µg/mL (≈ 638 µM) in assay [1]; 128 µg/mL (≈ 319 µM) in [2]; 128 µg/mL (≈ 319 µM) in assay [7]. Moreover, the MIC in assay [8] and in [9] was 128 µg/mL (≈ 319 µM) in each case. Further, the MIC50 in [3] came out at 0.5 µg/mL (≈ 1.25 µM). The compound also gave an MIC90 in assay [3] of 1 µg/mL (≈ 2.49 µM).
For the compound `C[C@@H](O)[C@H]1C(=O)N2C(C(=O)O)=C(SCCNC=N)C[C@H]12` [IMIPENEM ANHYDROUS], the MIC in assay [4], in assay [5], in [6], in assay [1], in assay [2] and in assay [7] was 0.125 µg/mL (≈ 0.418 µM) throughout. Also, the MIC in [8] and in [9] was not above 0.06 µg/mL each time. This compound also displayed an MIC50 in assay [3] not above 0.06 µg/mL. In assay [3], this compound had an MIC90 not above 0.06 µg/mL.
Take `C[C@@H]1O[C@@H]1P(=O)(O)O` [FOSFOMYCIN]: the MIC in assay [4] was not below 512 µg/mL; in assay [5], 128 µg/mL (≈ 927 µM); in assay [6], 128 µg/mL (≈ 927 µM); in [1] it was 256 µg/mL (≈ 1850 µM); in assay [2] it was not below 512 µg/mL; in assay [7] it was not below 512 µg/mL. Also, the MIC turned out to be 64 µg/mL (≈ 464 µM) in assay [8] and 128 µg/mL (≈ 927 µM) in assay [9]. Moreover, in assay [3], the MIC50 amounted to 128 µg/mL (≈ 927 µM). This compound also came in with an MIC90 in [3] not below 512 µg/mL.
In the case of `CC[C@H]1OC(=O)[C@H](C)[C@@H](O[C@H]2C[C@@](C)(OC)[C@@H](O)[C@H](C)O2)[C@H](C)[C@@H](O[C@@H]2O[C@H](C)C[C@H](N(C)C)[C@H]2O)[C@](C)(OC)C[C@@H](C)C(=O)[C@H](C)[C@@H](O)[C@]1(C)O` [CLARITHROMYCIN], the MIC in assay [4] was determined as 32 µg/mL (≈ 42.8 µM); in assay [5], 16 µg/mL (≈ 21.4 µM); in assay [6], 16 µg/mL (≈ 21.4 µM); in [1] it was 0.125 µg/mL (≈ 0.167 µM); in assay [2], 0.125 µg/mL (≈ 0.167 µM); in assay [7] it was 16 µg/mL (≈ 21.4 µM). The MIC in [8] and in assay [9] was 16 µg/mL (≈ 21.4 µM) each time. The MIC50 in assay [3] was not above 0.06 µg/mL. Further, the MIC90 in assay [3] was 1 µg/mL (≈ 1.34 µM).
With `NCC[C@H](O)C(=O)N[C@@H]1C[C@H](N)[C@@H](O[C@H]2O[C@H](CN)CC[C@H]2N)[C@H](O)[C@H]1O[C@H]1O[C@H](CO)[C@@H](O)[C@H](N)[C@H]1O` [ARBEKACIN], the MIC in assay [4], in assay [5], in [6], in assay [1], in assay [2] and in [7] was not above 0.06 µg/mL in each case. The MIC in assay [8] and in assay [9] was not above 0.06 µg/mL each time. In [3], this compound registered an MIC50 not above 0.06 µg/mL. The compound further returned an MIC90 in [3] not above 0.06 µg/mL.
In assay [5], `CC1(C)S[C@@H]2[C@H](NC(=O)[C@H](N)c3ccccc3)C(=O)N2[C@H]1C(=O)O` [AMPICILLIN] gave an MIC of 4 µg/mL (≈ 11.4 µM). In assay [3], this compound returned an MIC50 of 0.25 µg/mL (≈ 0.715 µM) and an MIC90 of 1 µg/mL (≈ 2.86 µM).
For the compound `NC[C@H]1O[C@H](O[C@H]2[C@H](O)[C@@H](O[C@H]3O[C@H](CO)[C@@H](O)[C@H](N)[C@H]3O)[C@H](N)C[C@@H]2N)[C@H](O)[C@@H](O)[C@@H]1O` [KANAMYCIN], the MIC in [4] came to 0.25 µg/mL (≈ 0.516 µM); in assay [5] it was 0.25 µg/mL (≈ 0.516 µM); in [6], 0.25 µg/mL (≈ 0.516 µM); in assay [1], 0.25 µg/mL (≈ 0.516 µM); in assay [2], 0.5 µg/mL (≈ 1.03 µM); in assay [7], 0.5 µg/mL (≈ 1.03 µM). Further, the MIC in [8] and in [9] was 0.25 µg/mL (≈ 0.516 µM) each time. The compound further returned an MIC50 in [3] of 0.25 µg/mL (≈ 0.516 µM). In assay [3], this compound returned an MIC90 of 0.5 µg/mL (≈ 1.03 µM).
Consider `Cc1nnc(SCC2=C(C(=O)O)N3C(=O)[C@@H](NC(=O)Cn4cnnn4)[C@H]3SC2)s1` [CEFAZOLIN], for which the MIC in assay [4] came to 32 µg/mL (≈ 70.4 µM); in assay [5], 4 µg/mL (≈ 8.8 µM); in assay [6] it was 16 µg/mL (≈ 35.2 µM); in assay [1], 128 µg/mL (≈ 282 µM); in assay [2], 128 µg/mL (≈ 282 µM); in assay [7] it was 64 µg/mL (≈ 141 µM). Further, the figures for the MIC in assay [8] and in assay [9] were 16 µg/mL (≈ 35.2 µM) and 1 µg/mL (≈ 2.2 µM), respectively. The same compound came in with an MIC50 in assay [3] of 1 µg/mL (≈ 2.2 µM). Besides, in assay [3], the MIC90 was 2 µg/mL (≈ 4.4 µM).
For `CC[C@H]1OC(=O)[C@H](C)[C@@H](O[C@H]2C[C@@](C)(OC)[C@@H](O)[C@H](C)O2)[C@H](C)[C@@H](O[C@@H]2O[C@H](C)C[C@H](N(C)C)[C@H]2O)[C@](C)(O)C[C@@H](C)C(=O)[C@H](C)[C@@H](O)[C@]1(C)O` [ERYTHROMYCIN], the MIC in assay [4] amounted to 128 µg/mL (≈ 174 µM); in assay [5], 64 µg/mL (≈ 87.2 µM); in [6], 64 µg/mL (≈ 87.2 µM); in assay [1], 0.25 µg/mL (≈ 0.341 µM); in assay [2] it was 0.25 µg/mL (≈ 0.341 µM); in assay [7], 64 µg/mL (≈ 87.2 µM). Besides, the MIC in [8] and in assay [9] was 64 µg/mL (≈ 87.2 µM) each time. This compound came in with an MIC50 in assay [3] of 0.125 µg/mL (≈ 0.17 µM). Besides, in assay [3], the MIC90 amounted to 2 µg/mL (≈ 2.73 µM).
